How the values were obtained:
Rattus norvegicus [1] = assay: Evaluation of antiulcer activity( percent decrease in total number of lesions in cold-restraint, stressed rats) at intraperitoneal dose at 100 mg/kg; Active; assay type: functional
In short: (§1)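 Nonfasted female Sprague–Dawley rats (90–120 g) were immobilized supine and held at 12 °C for 3 h to induce gastric ulceration. Drug was suspended in saline with 10 g/L carboxymethylcellulose and 1 g/L Tween 80 and given po or ip 3 h before stress. Rats were then killed and stomachs removed. Readout: percent decrease in total lesion number versus controls. Active: p ≤ 0.05.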

Cavia porcellus [2] = assay: Evaluation of bronchodilator activity at dose 60 mg/kg perorally 1 hr prior to histamine aerosol exposure.; assay type: functional; details: route oral
In short: (§2)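 Guinea pigs received drug po, dissolved in 1 N HCl or suspended in vehicle, 1 h before challenge. The challenge was 0.4% aqueous histamine nebulized at 6 psi into a closed chamber. Respiratory status was scored 0–4 (4 = unconsciousness). Percent protection compares the total score of 8 treated animals with a control group of 8 (control = 0, complete protection = 100), giving a single value.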

Rattus norvegicus [3] = assay: Evaluation of antiulcer activity (% decrease in total number of lesions in cold-restraint, stressed rats) at peroral dose 10 mg/kg.; assay type: functional; details: route oral; in short: as §1
Rattus norvegicus [4] = assay: Evaluation of antiulcer activity( percent decrease in total number of lesions in cold-restraint, stressed rats) at intraperitoneal dose at 100 mg/kg; Inactive; assay type: functional; in short: as §1
Rattus norvegicus [5] = assay: Evaluation of antiulcer activity (percent decrease in total number of lesions in cold-restraint, stressed rats) at peroral dose 10 mg/kg; Active; assay type: functional; details: route oral; in short: as §1
Cavia porcellus [6] = assay: Respiratory status of guinea pigs exposed to histamine aerosol expressed as percent protection 2 hr at a dose of 60 mg/kg (po)
Cavia porcellus [7] = assay: Respiratory status of guinea pigs exposed to histamine aerosol expressed as percent protection at a dose of 10 mg/kg (po); assay type: functional; in short: as §2
Cavia porcellus [8] = assay: Respiratory status of guinea pigs exposed to histamine aerosol expressed as percent protection at a dose of 60 mg/kg (po); assay type: functional; in short: as §2
Cavia porcellus [9] = assay: Respiratory status of guinea pigs exposed to histamine aerosol expressed as percent protection 8 hr at a dose of 60 mg/kg (po)
Cavia porcellus [10] = assay: Respiratory status of guinea pigs exposed to histamine aerosol expressed as percent protection 4 hr at a dose of 60 mg/kg (po)
Cavia porcellus [11] = assay: Respiratory status of guinea pigs exposed to histamine aerosol expressed as percent protection at a dose of 3 mg/kg (po); assay type: functional; in short: as §2
Cavia porcellus [12] = assay: Respiratory status of guinea pigs exposed to histamine aerosol expressed as percent protection at a dose of 30 mg/kg (po); assay type: functional; in short: as §2
Cavia porcellus [13] = assay: Respiratory status of guinea pigs exposed to histamine aerosol expressed as percent protection 8 hr at a dose of 60 mg/kg (po); assay type: functional
In short: (§3)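 Duration study in guinea pigs: 60 mg/kg po given 2, 4 or 8 h before exposure to aerosol from 0.4% aqueous histamine nebulized at 6 psi in a closed chamber. Respiratory distress was scored 0–4. Percent protection compares the total score of 8 treated animals with 8 controls (control = 0, complete protection = 100).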

Cavia porcellus [14] = assay: Respiratory status of guinea pigs exposed to histamine aerosol expressed as percent protection 4 hr at a dose of 60 mg/kg (po); assay type: functional; in short: as §3
Cavia porcellus [15] = assay: Respiratory status of guinea pigs exposed to histamine aerosol expressed as percent protection 2 hr at a dose of 60 mg/kg (po); assay type: functional; in short: as §3
Rattus norvegicus [16] = assay: Evaluation of antiulcer activity( percent decrease in total number of lesions in cold-restraint, stressed rats) at intraperitoneal dose at 32 mg/kg; Inactive; assay type: functional; in short: as §1
Rattus norvegicus [17] = assay: Evaluation of antiulcer activity (percent decrease in total number of lesions in cold-restraint, stressed rats) at intraperitoneal dose at 100 mg/kg; Active; assay type: functional; in short: as §1
Rattus norvegicus [18] = assay: Evaluation of antiulcer activity (percent decrease in total number of lesions in cold-restraint, stressed rats) at peroral dose 10 mg/kg; Inactive; details: route oral
Rattus norvegicus [19] = assay: Evaluation of antiulcer activity (percent decrease in total number of lesions in cold-restraint, stressed rats) at intraperitoneal dose at 100 mg/kg; Inactive; assay type: functional; in short: as §1
Cavia porcellus [20] = assay: Evaluation of bronchodilator activity at dose 60 mg/kg perorally 1 hr prior to histamine aerosol exposure; 20-30; assay type: functional; details: route oral
In short: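 Guinea pigs got 60 mg/kg po, either dissolved in 1 N HCl or suspended in vehicle; controls got vehicle. After 1 h each was challenged with histamine aerosol: 0.4% aqueous histamine nebulized at 6 psi into a closed chamber. Respiration was scored 0–4, with 4 being unconsciousness. Percent protection came from comparing the total score of eight treated animals with a control group of eight, giving a single value.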

Compound	Protection (Cavia porcellus [2]) [%]	Decrease (Rattus norvegicus [3]) [%]	Decrease (Rattus norvegicus [4]) [%]	other results
COc1cccc(Oc2cnc(O)nc2)c1	3	55	–	Decrease (Rattus norvegicus [1]): 82%
Cc1cccc(Oc2cncnc2O)c1	28	0	–	–
Oc1ncc(Oc2cccc(C(F)(F)F)c2)cn1	26	39	–	–
CC(C)c1ccc(Oc2cnc(O)nc2)cc1	0	0	9	–
Oc1ncc(Oc2ccc(Cl)cc2)c(O)n1	50	35	–	–
COc1ccc(Oc2cncnc2O)cc1	26	0	–	–
Cc1ccc(Oc2cnc(O)nc2O)cc1	35	0	–	–
Cc1cc(C)cc(Oc2cnc(O)nc2)c1	38	50	–	Decrease (Rattus norvegicus [1]): 53%
COc1ccc(Oc2cnc(O)nc2)cc1	45	0	0	–
Cc1ccc(Sc2cnc(O)nc2)cc1	26	18	–	Decrease (Rattus norvegicus [1]): 64%
Cc1ccc(Oc2cncnc2O)cc1	92	27	–	–
Cc1cccc(Oc2cnc(=O)[nH]c2)c1 [TOLIMIDONE]	3	–	–	Decrease (Rattus norvegicus [1]): 70%; Decrease (Rattus norvegicus [5]): 38%
Cc1ccc(Oc2cnc(O)nc2)cc1C	14	54	53	–
Oc1ncc(Oc2ccc(Cl)cc2)cn1	92	7	0	Protection (Cavia porcellus [6]): 94%; Protection (Cavia porcellus [7]): 37%; Protection (Cavia porcellus [8]): 92%; Protection (Cavia porcellus [9]): 88%; Protection (Cavia porcellus [10]): 94%; Protection (Cavia porcellus [11]): 22%; Protection (Cavia porcellus [12]): 71%
Cc1ccc(Oc2cnc(O)nc2)cc1	86	–	0	Protection (Cavia porcellus [7]): 18%; Protection (Cavia porcellus [8]): 86%; Protection (Cavia porcellus [13]): 10%; Protection (Cavia porcellus [11]): 2%; Protection (Cavia porcellus [14]): 8%; Protection (Cavia porcellus [12]): 81%; Decrease (Rattus norvegicus [5]): 57%; Protection (Cavia porcellus [15]): 86%
Oc1ncc(Oc2ccc(Cl)cc2Cl)cn1	47	22	19	–
Oc1ncncc1Oc1cccc(Cl)c1	13	–	–	Decrease (Rattus norvegicus [16]): 18%
Oc1ncc(Oc2ccc(F)cc2)cn1	66	0	0	–
Oc1ncc(Oc2ccccc2)cn1	28	–	–	Decrease (Rattus norvegicus [1]): 81%; Decrease (Rattus norvegicus [5]): 37%
Cc1ccccc1Oc1cnc(O)nc1	6	0	25	–

Compound	Protection (Cavia porcellus [2]) [%]	Decrease (Rattus norvegicus [3]) [%]	Decrease (Rattus norvegicus [4]) [%]	other results
Oc1ncncc1Oc1ccc(F)cc1	80	28	–	–
Oc1ncncc1Oc1ccccc1Cl	13	–	–	–
Cc1cccc(Oc2cnc(O)nc2O)c1	7	0	–	Decrease (Rattus norvegicus [1]): 67%
Oc1ncncc1Oc1ccccc1	23	0	–	–
CCc1cccc(Oc2cnc(O)nc2)c1	3	28	–	Decrease (Rattus norvegicus [1]): 53%
Oc1ncc(Oc2ccc(Br)cc2)cn1	90	0	0	–
Oc1ncc(Oc2cccc(Cl)c2)cn1	22	22	0	–
COc1cccc(Oc2cncnc2O)c1	7	0	–	–
Cc1cc(Oc2cnc(O)nc2)ccc1Cl	6	0	14	–
Cc1cccc(Sc2cnc(O)nc2)c1	–	–	–	Decrease (Rattus norvegicus [17]): 78%; Decrease (Rattus norvegicus [18]): 0%
C[S+]([O-])c1ccc(Oc2cnc(O)nc2)cc1 (configuration not stated)	10	50	0	–
Cc1ccc(Oc2cnc(O)nc2)c(C)c1	–	–	0	Decrease (Rattus norvegicus [18]): 6%
CCc1ccc(Oc2cnc(O)nc2)cc1	98	0	27	–
Oc1ncncc1Oc1ccc(Cl)c(Cl)c1	45	–	–	–
Oc1ncc(Sc2ccc(Cl)cc2)cn1	63	–	–	–
Oc1ncc(Sc2ccccc2)cn1	23	45	47	–
Oc1ncc(Oc2ccccc2)c(O)n1	25	22	–	–
CSc1ccc(Oc2cnc(O)nc2)cc1	55	0	0	–
Oc1ncncc1Oc1ccc(Cl)cc1	92	–	–	Decrease (Rattus norvegicus [19]): 0%
Cn1c(=O)c2nc[nH]c2n(C)c1=O.O [THEOPHYLLINE]	–	–	–	Protection (Cavia porcellus [20]): 20%
